Assay results reported in ChEMBL document CHEMBL3227917, “Structure-activity relationships of dimeric Catharanthus alkaloids. 2. Experimental antitumor activities of N-substituted deacetylvinblastine amide (vindesine) sulfates” (J Med Chem, 1979).

Columns and labels:
[1] = Antitumor activity against mouse Gardner lymphosarcoma allografted in C3H mouse assessed as tumor growth inhibition at 0.05 mg/kg, ip administered daily for 8 to 10 days; format: functional; details: route intraperitoneal, read-out: TGI
How it was run: (§1)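 Gardner lymphosarcoma in C3H mice; sulfate salts unless noted, given ip daily for 8–10 days, treatment starting 8 days after tumor implantation. Tumor growth inhibition scored as –, 0–25%; +, 26–50%; ++, 51–75%; +++, 76–100%; T, lethal to ≥5 of 10 animals per group. Average of one or more tests.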

[2] = Antitumor activity against mouse Gardner lymphosarcoma allografted in C3H mouse assessed as tumor growth inhibition at 0.10 mg/kg, ip administered daily for 8 to 10 days; format: functional; details: route intraperitoneal, read-out: TGI; how it was run: as §1
[3] = Antitumor activity against mouse Gardner lymphosarcoma allografted in C3H mouse assessed as tumor growth inhibition at 0.20 mg/kg, ip administered daily for 8 to 10 days; format: functional; details: route intraperitoneal, read-out: TGI; how it was run: as §1
[4] = Antitumor activity against mouse Gardner lymphosarcoma allografted in C3H mouse assessed as tumor growth inhibition at 0.30 mg/kg, ip administered daily for 8 to 10 days; format: functional; details: route intraperitoneal, read-out: TGI; how it was run: as §1
[5] = Antitumor activity against mouse Gardner lymphosarcoma allografted in C3H mouse assessed as tumor growth inhibition at 0.40 mg/kg, ip administered daily for 8 to 10 days; format: functional; details: route intraperitoneal, read-out: TGI; how it was run: as §1
Mus musculus [6] = experiment: Toxicity in C3H mouse allografted with mouse Gardner lymphosarcoma assessed as lethality at 0.5 mg/kg, ip administered daily for 8 to 10 days; format: organism-based; parameters: dose 0.5 mg/kg, route intraperitoneal; details: in vivo
How it was run: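 Tumor-bearing mice given sulfate salts ip daily for 8–10 days; values are the average of one or more tests. Toxic means lethal to ≥5 of 10 animals per group.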

[7] = Antitumor activity against mouse Ridgway osteogenic sarcoma allografted in AKR mouse assessed as tumor growth inhibition at 0.05 mg/kg, ip administered daily for 8 to 10 days compound treatment commenced 8 days after tumor implantation; format: functional; details: route intraperitoneal, read-out: TGI
[8] = Antitumor activity against mouse Ridgway osteogenic sarcoma allografted in AKR mouse assessed as tumor growth inhibition at 0.10 mg/kg, ip administered daily for 8 to 10 days compound treatment commenced 8 days after tumor implantation; format: functional; details: route intraperitoneal, read-out: TGI
[9] = Antitumor activity against mouse Ridgway osteogenic sarcoma allografted in AKR mouse assessed as tumor growth inhibition at 0.20 mg/kg, ip administered daily for 8 to 10 days compound treatment commenced 8 days after tumor implantation; format: functional; details: route intraperitoneal, read-out: TGI
[10] = Antitumor activity against mouse Ridgway osteogenic sarcoma allografted in AKR mouse assessed as tumor growth inhibition at 0.30 mg/kg, ip administered daily for 8 to 10 days compound treatment commenced 8 days after tumor implantation; format: functional; details: route intraperitoneal, read-out: TGI
[11] = Antitumor activity against mouse Ridgway osteogenic sarcoma allografted in AKR mouse assessed as tumor growth inhibition at 0.40 mg/kg, ip administered daily for 8 to 10 days compound treatment commenced 8 days after tumor implantation; format: functional; details: route intraperitoneal, read-out: TGI
B16 [12] = experiment: Antitumor activity against mouse B16 cells allografted in C57BL/6 mouse assessed as prolongation of host survival at 0.60 mg/kg, ip administered on days 1,5 and 9; format: functional; details: route intraperitoneal
How it was run: (§2)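 B16 melanoma cells (10⁶ inoculum) implanted ip in C57BL/6 mice; groups of 10. Sulfate salts unless noted, given ip on days 1, 5 and 9. Single test. Survival prolongation is expressed as percent versus controls, with survivors counted on day 60. Toxic means deaths of ≥5 of 10 animals before the first control death.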

B16 [13] = experiment: Antitumor activity against mouse B16 cells allografted in C57BL/6 mouse assessed as prolongation of host survival at 0.90 mg/kg, ip administered on days 1,5 and 9; format: functional; details: route intraperitoneal; how it was run: as §2
B16 [14] = experiment: Antitumor activity against mouse B16 cells allografted in C57BL/6 mouse assessed as prolongation of host survival at 1.20 mg/kg, ip administered on days 1,5 and 9; format: functional; details: route intraperitoneal; how it was run: as §2
[15] = Antitumor activity against mouse P1534 cells allografted in DBA2 mouse assessed as tumor growth inhibition at 0.20 mg/kg, ip administered daily for 8 to 10 days; format: functional; details: route intraperitoneal, read-out: TGI
How it was run: (§3)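 P1534(J) leukemia implanted sc in DBA2 mice; sulfate salts dosed ip daily for 8–10 days. Growth inhibition scored –, 0–25%; +, 26–50%; ++, 51–75%; +++, 76–100%; T, lethal to ≥5 of 10 animals per group. Average of one or more tests.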

[16] = Antitumor activity against mouse P1534 cells allografted in DBA2 mouse assessed as tumor growth inhibition at 0.25 mg/kg, ip administered daily for 8 to 10 days; format: functional; details: route intraperitoneal, read-out: TGI; how it was run: as §3
[17] = Antitumor activity against mouse P1534 cells allografted in DBA2 mouse assessed as tumor growth inhibition at 0.30 mg/kg, ip administered daily for 8 to 10 days; format: functional; details: route intraperitoneal, read-out: TGI; how it was run: as §3
Mus musculus [18] = experiment: Toxicity in DBA2 mouse allografted with mouse P1534 cells at 0.40 mg/kg, ip administered daily for 8 to 10 days; format: organism-based; parameters: dose 0.4 mg/kg, route intraperitoneal; details: in vivo, 0.4 mg/kg; how it was run: as §3
[19] = Toxicity in iv dosed mouse assessed as lethality; format: organism-based; details: in vivo
P388/VCR [20] = experiment: Antitumor activity against mouse P388/VCR cells allografted in CD2F1 mouse assessed as increase in host lifespan at 1.08 mg/kg, ip administered on days 1, 5 and 9; format: functional; details: route intraperitoneal
How it was run: (§4)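 Groups of eight male CD2F1 mice bearing P388 leukemia, run at NCI. Sulfate salts given ip on days 1, 5 and 9. Read-out is percent increase in lifespan.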

P388/S [21] = experiment: Antitumor activity against mouse P388/S cells allografted in CD2F1 mouse assessed as increase in host lifespan at 1.80 mg/kg, ip administered on days 1, 5 and 9; format: functional; details: dose 1.8 mg/kg; route intraperitoneal
How it was run: (§5)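 Groups of eight male CD2F1 mice, tested at the NCI. Compounds were given as sulfate salts, dosed in mg/kg ip on days 1, 5 and 9. Activity was read as percent increase in lifespan against the leukemia line.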

P388/S [22] = experiment: Antitumor activity against mouse P388/S cells allografted in CD2F1 mouse assessed as increase in host lifespan at 1.08 mg/kg, ip administered on days 1, 5 and 9; format: functional; details: route intraperitoneal; how it was run: as §4
P388/S [23] = experiment: Antitumor activity against mouse P388/S cells allografted in CD2F1 mouse assessed as increase in host lifespan at 0.648 mg/kg, ip administered on days 1, 5 and 9; format: functional; details: route intraperitoneal; how it was run: as §4
P388/VCR [24] = experiment: Antitumor activity against mouse P388/VCR cells allografted in CD2F1 mouse assessed as increase in host lifespan at 1.80 mg/kg, ip administered on days 1, 5 and 9; format: functional; details: dose 1.8 mg/kg; route intraperitoneal; how it was run: as §5
P388/VCR [25] = experiment: Antitumor activity against mouse P388/VCR cells allografted in CD2F1 mouse assessed as increase in host lifespan at 0.648 mg/kg, ip administered on days 1, 5 and 9; format: functional; details: route intraperitoneal; how it was run: as §4
P388/VCR [26] = experiment: Antitumor activity against mouse P388/VCR cells allografted in B6D2F1 mouse assessed as increase in host lifespan at 1.20 mg/kg, ip administered on days 1, 5 and 9; format: functional; details: dose 1.2 mg/kg; route intraperitoneal
How it was run: (§6)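 P388/VCR leukemia in groups of 10 B6D2F1 mice, run at Lilly using the cell strain received from NCI. Sulfate salts given ip on days 1, 5 and 9. Read-out is percent increase in lifespan.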

P388/VCR [27] = experiment: Antitumor activity against mouse P388/VCR cells allografted in B6D2F1 mouse assessed as increase in host lifespan at 0.90 mg/kg, ip administered on days 1, 5 and 9; format: functional; details: dose 0.9 mg/kg; route intraperitoneal; how it was run: as §6
P388/VCR [28] = experiment: Antitumor activity against mouse P388/VCR cells allografted in B6D2F1 mouse assessed as increase in host lifespan at 0.60 mg/kg, ip administered on days 1, 5 and 9; format: functional; details: dose 0.6 mg/kg; route intraperitoneal; how it was run: as §6
Mus musculus [29] = experiment: Toxicity in CD2F1 mouse allografted with mouse P388/S cells at 3.00 mg/kg, ip administered on days 1, 5 and 9; format: organism-based; parameters: dose 3 mg/kg, route intraperitoneal; details: in vivo
Mus musculus [30] = experiment: Toxicity in CD2F1 mouse allografted with mouse P388/VCR cells at 3.00 mg/kg, ip administered on days 1, 5 and 9; format: organism-based; parameters: dose 3 mg/kg, route intraperitoneal; details: in vivo
[31] = Antitumor activity against mouse P388/VCR/I/63 cells allografted in Dublin-CDF1 mouse assessed as day of host death at 2.0 mg/kg, ip administered on days 1, 5 and 9 (reference value: 10 days); format: functional; details: route intraperitoneal
[32] = Antitumor activity against mouse P388/VCR/I/63 cells allografted in Dublin-CDF1 mouse assessed as increase in host lifespan at 2.0 mg/kg, ip administered on days 1, 5 and 9; format: functional; details: route intraperitoneal
CHO [33] = experiment: Mitotic arrest in CHO cells assessed as increase in cell accumulation at 0.02 ug/ml; format: functional, Cricetulus griseus
How it was run: (§7)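 Chinese hamster ovary cells in tissue culture, scored for mitotic arrest as increase in cells in mitotic arrest over control: +++, 40–50%; ++, 15–40%; +, 10–15%; ±, 7–10%; –, 3–7%. Cytotoxicity noted separately.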

CHO [34] = experiment: Mitotic arrest in CHO cells assessed as increase in cell accumulation at 0.002 ug/ml; format: functional, Cricetulus griseus; how it was run: as §7
Mus musculus [35] = experiment: Toxicity in mouse assessed as body weight at 0.5 mg/kg, ip administered twice per week for 4 weeks, then three doses per week for 3 weeks and finally six doses per week for 2 weeks measured during 9-weeks (reference value: 18.5 +/- 0.5 gms); format: organism-based; parameters: dose 0.5 mg/kg, route intraperitoneal; details: in vivo, 1512 h

CC[C@]1(O)C[C@@H]2CN(CCc3c([nH]c4ccccc34)[C@@](C(=O)OC)(c3cc4c(cc3OC)N(C)[C@H]3[C@@](O)(C(N)=O)[C@H](O)[C@]5(CC)C=CCN6CC[C@]43[C@@H]65)C2)C1.O=S(=O)(O)O [VINDESINE SULFATE]
inhibition in vivo at 0.05 mg/kg [1]: 0%
inhibition in vivo at 0.1 mg/kg [2]: 51%
inhibition in vivo at 0.2 mg/kg [3]: 76%
inhibition in vivo at 0.3 mg/kg [4]: 76%
inhibition in vivo at 0.4 mg/kg [5]: 76%
Activity (Mus musculus [6]): Toxic
inhibition in vivo at 0.05 mg/kg [7]: 0%
inhibition in vivo at 0.1 mg/kg [8]: 0%
inhibition in vivo at 0.2 mg/kg [9]: 51%
inhibition in vivo at 0.3 mg/kg [10]: 76%
inhibition in vivo at 0.4 mg/kg [11]: 76%
survival at 0.6 mg/kg (B16 [12]): 117%
survival at 0.9 mg/kg (B16 [13]): 144%
survival at 1.2 mg/kg (B16 [14]): 155%
inhibition in vivo at 0.2 mg/kg [15]: 51%
inhibition in vivo at 0.25 mg/kg [16]: 76%
inhibition in vivo at 0.3 mg/kg [17]: 76%
Activity (Mus musculus [18]): Toxic
LD50 [19]: 6.3 mg/kg
Activity (P388/VCR [20]): 0%
Activity (P388/S [21]): 138%
Activity (P388/S [22]): 129%
Activity (P388/S [23]): 96%
Activity (P388/VCR [24]): -8%
Activity (P388/VCR [25]): 4%
Activity (P388/VCR [26]): 3%
Activity (P388/VCR [27]): 5%
Activity (P388/VCR [28]): 0%
Activity (Mus musculus [29]): Toxic
Activity (Mus musculus [30]): Toxic
Activity [31]: 20 days
Activity [32]: 100%
Activity (CHO [33]): 15%
Activity (CHO [34]): 10%
Activity (Mus musculus [35]): 34.9 g
